The test system of one test is MT4. The experiment in a line: Concentration of compound required to reduce MT-4 cells viability by 50%. The test is classed as functional. The following applies: Homo sapiens. Put shortly: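 Uninfected human MT-4 lymphocyte cultures exposed to compound; CC50 is the concentration that lowers cell viability by 50%.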
Test [1] has as its system Human immunodeficiency virus 1. The experiment in a line: Concentration of compound required to inhibit HIV-1 replication in MT-4 cells by 50%. The test is classed as functional, organism-based. To be noted: Human immunodeficiency virus 1, MT4. The method, boiled down:
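HIV-1 strain HTLV-III_B infection of human MT-4 lymphocytes; EC50 is the compound concentration that inhibits virus-induced cytopathogenicity by 50%.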

A short description of test [2]: Minimal inhibitory concentration was measured as compound concentration that causes a microscopically visible alteration of C3H cell morphology. To be noted: Mus musculus. Type of test: functional. The method, boiled down:
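C3H murine embryo fibroblasts exposed to compound and examined by microscope; the minimal inhibitory concentration is the lowest level giving a visible change in cell morphology.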

The test system of another test is C3H/3T3. Nature of the test: Concentration of compound required to inhibit […] MSV-induced transformation of C3H/3T3 cells by 50%. Type of test: functional, cell-based. To be noted: Mus musculus. Put shortly:
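Moloney murine sarcoma virus (MSV) infection of murine embryo fibroblast C3H/3T3 cells; EC50 is the compound concentration that inhibits MSV-induced cell transformation by 50%.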

Values after ≈ are worked out from the molar mass of the structure shown.

In the case of `[C-]#[N+]C[C@H]1OC(n2cc(C)c(=O)[nH]c2=O)C[C@H]1N=[N+]=[N-]` (stereo partly specified), the CC50 in the test with MT4 was 122 µM. The compound further returned an EC50 in test [1] greater than 40 µM.
Taken in the same sequence, the figures for `[C-]#[N+]C[C@H]1OC(n2ccc(=O)[nH]c2=O)C[C@H]1N=[N+]=[N-]` (stereo partly specified) were 104 µM and greater than 40 µM.
The compound `[C-]#[N+]C[C@H]1OC(n2ccc(=O)[nH]c2=O)C[C@H]1O` (stereo partly specified) displayed an MIC in test [2] of 3.2 µM (≈ 0.759 µg/mL). The CC50 in the test with MT4 stood at 125 µM. Besides, the EC50 was greater than 3.2 µM with C3H/3T3 and greater than 200 µM in test [1].
Taken in the same sequence, the figures for `[C-]#[N+]C[C@H]1OC(n2cc(C)c(=O)[nH]c2=O)C[C@H]1O` (stereo partly specified) were 3.2 µM (≈ 0.804 µg/mL), 144 µM, greater than 3.2 µM and greater than 200 µM.
In the same order, the values of `Cc1cn([C@H]2C[C@H](N=[N+]=[N-])[C@@H](CO)O2)c(=O)[nH]c1=O` [ZIDOVUDINE] are greater than 400 µM, 20 µM, 0.02 µM and 0.004 µM.

The values above are taken from ChEMBL document CHEMBL1125673, “Synthesis and antiretrovirus properties of 5'-isocyano-5'-deoxythymidine, 5'-isocyano-2',5'-dideoxyuridine, 3'-azido-5'-isocyano-3',5'-dideoxythymidine, and 3'-azido-5'-isocyano-2',3',5'-trideoxyuridine” (J Med Chem, 1991).
